Laboratory results: paper PMC4661106 (Bioorganic & medicinal chemistry, 2015)

Columns and labels:
HIV-1 PR [1] = target: T1, HIV-1 PR (Human immunodeficiency virus type 1 group M subtype B, UniProt P04585); format: biochemical
MT-4 cells = experiment: Endpoint cytotoxicity assay, viable cells by trypan-blue dye exclusion; format: cell-based; conditions: three days, Figure 5; for general cytotoxicity to MT-4 cells: at 100 μM; for general cytotoxicity: tolerated by MT-4 cells: up to 50 μM
Outline: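 Uninfected MT-4 cells were seeded at 2 × 10^5 cells/ml, in triplicate, in medium with carrier only or test compound at 10, 50 or 100 μM. Compounds were dissolved in DMSO and diluted in medium to a final DMSO of 0.25%. Incubation was 37 °C, 5% CO2. After three days, viable cells were counted by trypan-blue dye exclusion.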

[2] = test system: HIV replication in TZM-bl cells; experiment: Viral replication inhibition assay, luciferase reporter; format: cell-based; conditions: doses of 50 μM or higher, MOI = 0.01
Outline: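 TZM-bl cells (HeLa-derived; CD4, CCR5, CXCR4; tat-driven luciferase) were seeded at 1×10^4 cells/mL and incubated overnight. The medium was then replaced with replication-competent pNL4-3 HIV or mock, in medium with carrier or test compound at final 25, 50 or 100 μM. Final DMSO was 0.25%. Conditions were run in triplicate. On the indicated days post infection, cells were PBS-washed and luciferase was read. RLU was expressed relative to the untreated control.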

HIV-1 PR [3] = target: T1, HIV-1 PR; experiment: Michaelis-Menten kinetics, mode of inhibition; format: biochemical; conditions: Michaelis-Menten analysis, Figure 4
Compound solubility = format: physicochemical

Structure (SMILES)	Ki (HIV-1 PR [1]) [µM]	other results
CCC(C)[C@@H]1N=C(C)c2ccc(C(=O)OC(C)(C)C)cc2NC1=O (stereo in doubt) [Compound 6e, (S)-tert-Butyl 3-((R)-sec-butyl)-5-methyl-2-oxo-2,3-dihydro-1H-benzo[e][1,4]diazepine-8-carboxylate]	> 200	
CC1=NCC(=O)Nc2cc(C(=O)OC(C)(C)C)ccc21 [Compound 6a, tert-Butyl 5-methyl-2-oxo-2,3-dihydro-1H-benzo[e][1,4]diazepine-8-carboxylate]	> 200	
CC1=N[C@@H](C)C(=O)Nc2cc(C(=O)OC(C)(C)C)ccc21 [Compound 6b, (S)-tert-Butyl 3,5-dimethyl-2-oxo-2,3-dihydro-1H-benzo[e][1,4]diazepine-8-carboxylate]	> 200	
CC1=N[C@H](CC(C)C)C(=O)Nc2cc(C(=O)OC(C)(C)C)ccc21 [Compound 6d, (R)-tert-Butyl 3-isobutyl-5-methyl-2-oxo-2,3-dihydro-1H-benzo[e][1,4]diazepine-8-carboxylate]	> 200	
CC1=N[C@@H](C)C(=O)Nc2cc(C(=O)O)ccc21 [Compound 7b, (S)-3,5-Dimethyl-2-oxo-2,3-dihydro-1H-benzo[e][1,4]diazepine-8-carboxylic acid]	> 200	
CC1=N[C@@H](CC(C)C)C(=O)Nc2cc(C(=O)O)ccc21 [Compound 7c, (S)-3-Isobutyl-5-methyl-2-oxo-2,3-dihydro-1H-benzo[e][1,4]diazepine-8-carboxylic acid]	> 200	
CC1=N[C@H](CC(C)C)C(=O)Nc2cc(C(=O)O)ccc21 [Compound 7d, (R)-3-Isobutyl-5-methyl-2-oxo-2,3-dihydro-1H-benzo[e][1,4]diazepine-8-carboxylic acid]	> 200	
CC1=N[C@@H](Cc2ccccc2)C(=O)Nc2cc(C(=O)O)ccc21 [Compound 7f, (S)-3-Benzyl-5-methyl-2-oxo-2,3-dihydro-1H-benzo[e][1,4]diazepine-8-carboxylic acid]	> 200	
CC1=N[C@H](Cc2ccccc2)C(=O)Nc2cc(C(=O)O)ccc21 [Compound 7g, (R)-3-benzyl-5-methyl-2-oxo-2,3-dihydro-1H-benzo[e][1,4]diazepine-8-carboxylic acid]	> 200	
CC1=N[C@H](CC(C)C)C(=O)N(Cc2ccccc2)c2cc(C(=O)OC(C)(C)C)ccc21 [Compound 8h, (R)-tert-Butyl 1-benzyl-3-isobutyl-5-methyl-2-oxo-2,3-dihydro-1H-benzo[e][1,4]diazepine-8-carboxylate]	> 200	
CC1=N[C@H](CC(C)C)C(=O)N(Cc2ccncc2)c2cc(C(=O)OC(C)(C)C)ccc21 [Compound 8m, (R)-tert-Butyl 3-isobutyl-5-methyl-2-oxo-1-(pyridin-4-ylmethyl)-2,3-dihydro-1H-benzo[e][1,4]diazepine-8-carboxylate]	> 200	
CCCCCCCCCCNC(=O)CN1C(=O)[C@@H](CC(C)C)N=C(C)c2ccc(C(=O)OC(C)(C)C)cc21 [Compound 8o, (R)-tert-Butyl 3-isobutyl-5-methyl-2-oxo-1-(2-oxo-2-(decylamino)ethyl)-2,3-dihydro-1H-benzo[e][1,4]diazepine-8-carboxylate]	> 200	
CCCCCCNC(=O)CN1C(=O)[C@@H](CC(C)C)N=C(C)c2ccc(C(=O)OC(C)(C)C)cc21 [Compound 8q, (R)-tert-Butyl 3-isobutyl-5-methyl-2-oxo-1-(2-oxo-2-(hexylamino)ethyl)-2,3-dihydro-1H-benzo[e][1,4]diazepine-8-carboxylate]	> 200	
CC1=N[C@H](CC(C)C)C(=O)N(CC(=O)N2CCN(C(=O)OCc3ccccc3)CC2)c2cc(C(=O)OC(C)(C)C)ccc21 [Compound 8s, (R)-tert-Butyl 1-(2-(4-((benzyloxy)carbonyl)piperazin-1-yl)-2-oxoethyl)-3-isobutyl-5-methyl-2-oxo-2,3-dihydro-1H-benzo[e][1,4]diazepine-8-carboxylate]	> 200	
CC1=N[C@H](CC(C)C)C(=O)N(CC(=O)N2CCN(C(=O)OCC3c4ccccc4-c4ccccc43)CC2)c2cc(C(=O)OC(C)(C)C)ccc21 [Compound 8t, (R)-tert-Butyl 1-(2-(4-(((9H-fluoren-9-yl)methoxy)carbonyl)piperazin-1-yl)-2-oxoethyl)-3-isobutyl-5-methyl-2-oxo-2,3-dihydro-1H-benzo[e][1,4]diazepine-8-carboxylate]	> 200	
CC1=N[C@H](CC(C)C)C(=O)N(Cc2ccc(C3CCCCC3)cc2)c2cc(C(=O)O)ccc21 [Compound 9d, (R)-1-(4-Cyclohexylbenzyl)-3-isobutyl-5-methyl-2-oxo-2,3-dihydro-1H-benzo[e][1,4]diazepine-8-carboxylic acid]		general cytotoxicity to MT-4 cells (MT-4 cells): particularly cytotoxic; general cytotoxicity: tolerated by MT-4 cells (MT-4 cells): tolerated; inhibition of HIV replication within cells (RLU relative to control) [2]: appeared to inhibit HIV replication
CC1=N[C@H](CC(C)C)C(=O)N(Cc2ccccc2)c2cc(C(=O)O)ccc21 [Compound 9h, (R)-1-Benzyl-3-isobutyl-5-methyl-2-oxo-2,3-dihydro-1H-benzo[e][1,4]diazepine-8-carboxylic acid]	> 200	
CC1=N[C@H](CC(C)C)C(=O)N(Cc2ccc(-c3ccccc3)cc2)c2cc(C(=O)O)ccc21 [Compound 9j, (R)-1-([1,1′-Biphenyl]-4-ylmethyl)-3-isobutyl-5-methyl-2-oxo-2,3-dihydro-1H-benzo[e][1,4]diazepine-8-carboxylic acid]		general cytotoxicity to MT-4 cells (MT-4 cells): particularly cytotoxic; general cytotoxicity: tolerated by MT-4 cells (MT-4 cells): tolerated; inhibition of HIV replication within cells (RLU relative to control) [2]: appeared to inhibit HIV replication
CC1=N[C@H](CC(C)C)C(=O)N(CC(C)C)c2cc(C(=O)O)ccc21 [Compound 9k, (R)-1,3-Diisobutyl-5-methyl-2-oxo-2,3-dihydro-1H-benzo[e][1,4]diazepine-8-carboxylic acid]	> 200	
CC1=N[C@H](CC(C)C)C(=O)N(CC(=O)O)c2cc(C(=O)O)ccc21 [Compound 9l, (R)-1-(Carboxymethyl)-3-isobutyl-5-methyl-2-oxo-2,3-dihydro-1H-benzo[e][1,4]diazepine-8-carboxylic acid]	> 200	
CC1=N[C@H](CC(C)C)C(=O)N(Cc2ccncc2)c2cc(C(=O)O)ccc21 [Compound 9m, (R)-3-Isobutyl-5-methyl-2-oxo-1-(pyridin-4-ylmethyl)-2,3-dihydro-1H-benzo[e][1,4]diazepine-8-carboxylic acid]	> 200	
CCCCCCCCCCNC(=O)CN1C(=O)[C@@H](CC(C)C)N=C(C)c2ccc(C(=O)O)cc21 [Compound 9o, (R)-3-Isobutyl-5-methyl-2-oxo-1-(2-oxo-2-(decylamino)ethyl)-2,3-dihydro-1H-benzo[e][1,4]diazepine-8-carboxylic acid]		mode of inhibition (HIV-1 PR [3]): competitive inhibitor; general cytotoxicity to MT-4 cells (MT-4 cells): particularly cytotoxic; general cytotoxicity: tolerated by MT-4 cells (MT-4 cells): tolerated; inhibition of HIV replication within cells (RLU relative to control) [2]: appeared to inhibit HIV replication; solubility (Compound solubility): poor solubility
CCCCCCCCCCCCCCCCNC(=O)CN1C(=O)[C@@H](CC(C)C)N=C(C)c2ccc(C(=O)O)cc21 [Compound 9p, (R)-3-isobutyl-5-methyl-2-oxo-1-(2-oxo-2-(hexadecylamino)ethyl)-2,3-dihydro-1H-benzo[e][1,4]diazepine-8-carboxylic acid]		general cytotoxicity to MT-4 cells (MT-4 cells): particularly cytotoxic; general cytotoxicity: tolerated by MT-4 cells (MT-4 cells): All but 9p were tolerated; inhibition of HIV replication within cells (RLU relative to control) [2]: appeared to inhibit HIV replication
CC1=N[C@H](CC(C)C)C(=O)N(CC(=O)N2CCNCC2)c2cc(C(=O)O)ccc21 [Compound 9r, (R)-3-Isobutyl-5-methyl-2-oxo-1-(2-oxo-2-(piperazin-1-yl)ethyl)-2,3-dihydro-1H-benzo[e][1,4]diazepine-8-carboxylic acid]	> 200	
